Experimental data reported in paper PMC8604242 (Clinical and Translational Science, 2021).
Entries after “also recorded” stand apart in the source; their conditions may differ. Like-named read-outs stand apart in the source and are kept apart here.

Experiments:
[1] = Mass balance: excretion of total radioactivity in urine and feces; type: in vivo, human
How it was run: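 Six healthy men received one oral 75‑mg solution (30 ml, ~3.6 MBq/~100 μCi ¹⁴C label), followed by two 50‑ml bottle rinses. Urine got scintillation cocktail directly. Feces were homogenized with equal weight of water, dried, and combusted with CO2 trapped in absorber. LSC was done in duplicate. Excretion was expressed against the administered radioactive dose over nominal collection intervals, with descriptive statistics.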

Safety = type: in vivo, human; conditions: single dose of ^14C-evobrutinib
[2] = Plasma PK of evobrutinib by validated LC-MS/MS; type: in vivo, human
How it was run: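 Unlabeled drug was measured in K2EDTA plasma (100 µL) by validated LC‑MS/MS with an isotopically labeled internal standard. LLOQ was 0.600 ng/ml, linear to 600 ng/ml with 1/x2‑weighted regression. Participants were six healthy men given a single oral 75‑mg solution dose. Noncompartmental Cmax, Tmax, AUC, t1/2, Vz/F and CL/F used actual sampling times. Parent AUC was related to plasma total‑radioactivity AUC.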

[3] = Metabolite profiling and identification in plasma, urine and feces; type: in vivo, human
How it was run: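 UPLC‑HR‑MS (QTof) with the eluent fractionated every 7 s, off‑line microplate scintillation counting, and reconstructed radiochromatograms. Urine and feces were pooled per participant covering ≥90% of excreted radioactivity, excluding low‑radioactivity intervals. Plasma (1–24 h) was exhaustively extracted with ethanol/acetonitrile, evaporated under nitrogen at 37°C, and redissolved in ACN/MeOH/water 1+1+8. Nonextractable radioactivity was the precipitate counted by LSC, as % of total. AUCs were noncompartmental.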

[4] = type: in vivo, human; conditions: for AUC0-t of total radioactivity, GM (GM CV, %) / AUC0–24h of total radioactivity, GM (GM CV, %) / Cmax of total radioactivity, GM (GM CV, %) / Tmax of total radioactivity, median (min, max): single 75-mg oral dose
How it was run: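 After a single oral 75‑mg ¹⁴C dose in six healthy men, total radioactivity was measured by duplicate LSC. Plasma was spiked directly with cocktail; whole blood was solubilized and decolorized first. Plasma LLOQ was 9.91 ng eq/ml (30 dpm/ml), with sampling from 0.25 h postdose. Noncompartmental parameters used actual sampling times, with descriptive statistics.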

BTK = conditions: cited from earlier work
human hepatocytes = conditions: cited from earlier work
[5] = cited from earlier work
[6] = system: patients with relapsing MS; conditions: cited from earlier work
rat hepatocytes = conditions: cited from earlier work
[7] = single 75-mg oral dose of ^14C-evobrutinib, six healthy men, within 168 h

C=CC(=O)N1CCC(CNc2ncnc(N)c2-c2ccc(Oc3ccccc3)cc2)CC1 [evobrutinib]
Unchanged evobrutinib in excreta (urine or feces) ([1]; single 75-mg oral dose): No unchanged evobrutinib was detected; also recorded: No unchanged evobrutinib was recovered
Total radioactivity excreted in feces, arithmetic mean percentage of dose [1, 7]: 71.0%
Total radioactivity excreted in urine, arithmetic mean percentage of dose [1, 7]: 20.6%
Radioactive dose excreted in feces within 96 h, range ([1]; single 75-mg oral dose, 0-96 h): 66.4–73.5%
Total radioactivity excreted within 72 h after administration (mean) ([1]; single 75-mg oral dose, urine plus feces, first 72 h): 85.3%
Mean total radioactivity recovery within 96 h ([1]; single 75-mg oral dose, urine plus feces, within 96 h): 89.7%
Mean total radioactivity recovery ([1]; single 75-mg oral dose, urine plus feces, within 168 h): 91.6%
Nausea, headache, epistaxis, and nasopharyngitis, number of participants each (Safety): 1 participant each
Oropharyngeal pain, number of participants (Safety): 2 participants
Serious AEs, deaths, or withdrawals (Safety): no serious AEs, deaths, or withdrawals
Severity and relatedness of AEs (Safety): mild and not considered study treatment related
Participants who experienced an adverse event (Safety; four of six participants): 67%
Cmax ([2]; human, plasma, po, 75 mg): 321 ng/mL
Half-life ([2]; human, plasma, po, 75 mg): 79.8 min
Vd/F ([2]; human, plasma, po, 75 mg): 381 L
Time of individual maximum evobrutinib plasma concentration, range ([2]; plasma, postdose): 0.25 to 0.50 h
AUC0-t of evobrutinib, GM (GM CV, %) ([2]; plasma, single 75-mg oral dose): 375 (19.4) ng (eq) h/ml
AUC0–24h of evobrutinib, GM (GM CV, %) ([2]; plasma, single 75-mg oral dose): 378 (19.4) ng (eq) h/ml
CL/F, GM (GM CV, %) ([2]; plasma, single 75-mg oral dose): 199 (19.4) L/h
Tmax of evobrutinib, median (min, max) ([2]; plasma, single 75-mg oral dose): 0.5 h
Tmax of evobrutinib, median (min, max) ([2]; plasma, single 75-mg oral dose, listed as Evobrutinib): 0.50 (0.25, 0.55) h
Parent drug share of total radioactivity plasma exposure (AUC) ([2]; single dose): 10–13%
Number of metabolites detected and elucidated in feces ([3]; feces): 30
Number of phase I metabolites fully or partially elucidated ([3]; in vivo): 40
Number of phase II metabolites fully or partially elucidated ([3]; in vivo): 18
Total number of metabolites identified in urine, feces, and plasma ([3]; in vivo): 58
Number of metabolites detected and elucidated in plasma ([3]; plasma): 24
Geometric mean AUC0–24 of nonextractable radioactivity ([3]; plasma, after exhaustive extraction): 1085 h٠ng eq/ml
Unchanged evobrutinib in feces ([3]; pooled feces): not detected
Unchanged evobrutinib in urine metabolite profiles ([3]; pooled urine): not detected
Number of metabolites detected and elucidated in urine ([3]; urine): 41
Mean blood to plasma ratio of total radioactivity ([4]; at 72 and 96 h postdose): 1.6
Mean blood to plasma ratio of total radioactivity ([4]; at 0.25 h postdose): 0.6
Time of individual maximum total radioactivity concentration in plasma, range ([4]; plasma, postdose): 0.25 to 1 h
AUC0-t of total radioactivity, GM (GM CV, %) ([4]; plasma): 3915 (32.7) ng (eq) h/ml
AUC0–24h of total radioactivity, GM (GM CV, %) ([4]; plasma): 2805 (14.8) ng (eq) h/ml
Cmax of total radioactivity, GM (GM CV, %) ([4]; plasma): 1047 (22.8) ng eq/ml
Tmax of total radioactivity, median (min, max) ([4]; plasma): 0.5 h
Tmax of total radioactivity, median (min, max) ([4]; plasma, listed as 14C‐radiolabeled evobrutinib): 0.50 (0.25, 1.00) h
AUC0-t of total radioactivity, GM (GM CV, %) ([4]; whole blood): 4944 (13.6) ng (eq) h/ml
AUC0–24h of total radioactivity, GM (GM CV, %) ([4]; whole blood): 2001 (9.9) ng (eq) h/ml
Cmax of total radioactivity, GM (GM CV, %) ([4]; whole blood): 623 (25.5) ng eq/ml
Tmax of total radioactivity, median (min, max) ([4]; whole blood): 0.5 h
Tmax of total radioactivity, median (min, max) ([4]; whole blood, listed as 14C‐radiolabeled evobrutinib): 0.50 (0.25, 1.00) h
BTK occupancy after multiple daily dosing (BTK; 25 mg, multiple daily dosing, healthy participants): Full BTK occupancy
BTK occupancy at 96 h (BTK; doses of greater than or equal to 100 mg): greater than 50%
Maximum BTK occupancy (BTK; reached within ~ 4 h after single doses of greater than or equal to 200 mg): > 90%
Number of different metabolites formed (human hepatocytes; rat and human hepatocytes): 23
Half-life ([5]; 25–200 mg doses): 1.8 to 2.6 h
Participants with treatment-emergent adverse events ([5]; after multiple-dosing, 13 participants): 48.1%
Participants with treatment-emergent adverse events ([5]; after single-dosing, nine participants): 25%
Severity of most TEAEs [5]: mild
Half-life ([5]; healthy participants): ~ 2 h
Time to reach maximum plasma concentration (Tmax) ([5]; healthy participants): ~ 0.5 h
Dose-proportionality, accumulation and time-dependency of PK ([5]; single 25-500 mg, 25-200 mg q.d. for 14 days): dose‐proportional, with no accumulation or time‐dependency with repeat dosing
Total number of gadolinium-enhancing lesions on T1-weighted MRI versus placebo ([6]; 75 mg q.d. and b.i.d., over 24 weeks): significantly reduced
Severity of the majority of TEAEs [6]: mild or moderate

Nc1ncnc(NCC2CCN(C(=O)C(O)CO)CC2)c1-c1ccc(Oc2ccccc2)cc1 (centres unmarked) [evobrutinib‐diol]
Rank among metabolites in human hepatocytes (human hepatocytes): main metabolite

hydroxyl‐evobrutinib
Rank among metabolites in rat hepatocytes (rat hepatocytes): most abundant metabolite
